{"source": "ChEMBL document CHEMBL4020840", "about": "“Synthesis and Biological Evaluation of Selenium-Containing 4-Anilinoquinazoline Derivatives as Novel Antimitotic Agents” (J Med Chem, 2018)", "tested_on": "A549", "test": "Antitumor activity against human A549 cells xenografted in Balb/c mouse assessed as tumor growth inhibition at 30 mg/kg, ip treated once in 2 days for 10 days relative to control", "assay_type": "functional", "settings": "read-out: TGI", "how_it_was_run": "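Male BALB/c nude mice, 5 weeks old, 18−20 g. Right flank injected sc with 0.1 mL of 1 × 10⁷ cells/mL log-phase A549 in FBS-free DMEM. At ~100 mm³, randomised into groups of 5 and dosed ip every 2 days; vehicle controls got equal volume. Tumour volume (0.5 × length × width²) and body weight recorded every 2 days.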", "data": [{"molecule": "COc1ccc(/C=C\\c2cc(OC)c(OC)c(OC)c2)cc1OP(=O)(O)O", "note": "[FOSBRETABULIN]", "values": [{"measurement": "inhibition in vivo at 30 mg/kg", "result": 56.6, "unit": "%"}]}]}
